Experimental data from ChEMBL document CHEMBL4513216, “Probing the Open Global Health Chemical Diversity Library for Multistage-Active Starting Points for Next-Generation Antimalarials” (ACS Infect Dis, 2020).

Assay: Toxicity liver stage against HepG2, at 10uM
Type: cell-based
Parameters: test concentration 10 uM, cell line HepG2-A16-CD81EGFP
Conditions: human, HepG2-A16-CD81EGFP cells; read-out: INHIBITION
Outline: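 Uninfected HepG2-A16-CD81EGFP cells, 3 × 10^3 per well, 1536-well, plated on prespotted compound at 10 μM final, parasite-free screening media added to match infected plates; puromycin 10 μM positive, DMSO 0.5% negative; run in parallel with 48 h PbLuc assay at 37 °C, 5% CO2; viability by CellTiter-Glo luminescence, normalized to controls.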

Row | SMILES | cytotoxicity at 10 µM [%]
1 | O=c1c2ccccc2nc2n1CCC2O (stereo not given) | 7.68
2 | CC1=C[C@@H](CN2CCC(CO)CC2)[C@H](C(C)C)C[C@H]1Cc1nnc(C)o1 | 8.24
3 | CC(C)CN1C[C@@H]2OCC(=O)N(c3ccccc3)[C@@H]2C1 | 1.08
4 | CNC(=O)C(C)(C)N1CCC[C@H]1C(=O)NCC1CC1 | 2.05
5 | O=C(CC1CC1)N1CCC2(CC(=O)N(c3cccc(F)c3)C2)C1 (stereo not given) | -148
6 | CCOCC(=O)N1CCCn2c(nnc2Cn2cccc2)C1 | -130
7 | CCS(=O)(=O)Nc1ccc(C(=O)NCCCN2CCCC2)cc1 | 1.83
8 | COc1ncccc1C(=O)N1CC[C@H]2C[C@@H](C)O[C@@H]2C1 | -7.63
9 | Cc1cc(C(=O)N(C)C)nc(C2(C)CCCN2c2ccnc(C)n2)n1 (stereo not given) | -7.49
10 | O=C(Cc1cccc(F)c1F)NS(=O)(=O)c1ccc(Cl)cc1F | -6.11
11 | CN(C)Cc1ccccc1NC(=O)c1ccc(C#N)cc1 | 4.2
12 | CCCN(CC)Cn1ncc2cn(-c3ccccc3)nc2c1=O | 1.44
13 | O=C(NC1CC1)c1cnc2n1CCCC2 | -6.81
14 | CN(Cc1cc(Br)cn1C)C(=O)c1ccon1 | -3.33
15 | Cc1cc(C(=O)NC(CC(C)C)C(=O)Nc2cc[nH]n2)c(C)o1 (stereo not given) | -11.7
16 | CC1CN(C(=O)c2ccnc(-n3cncn3)c2)c2ccccc2S1 (stereo not given) | -5.69
17 | O=C(NCC1CC1)c1cc(Cl)c2c(c1)OCCCO2 | 0.344
18 | COC(=O)c1ccc(NC(=O)[C@@H]2CCCN2C(=O)c2ccco2)s1 | -3.45
19 | Cc1ccc(OCC(=O)Nc2cnccc2SCCCO)cc1C | -2.35
20 | Cc1c(-c2nc(-c3cccc(CN4CCOCC4)c3)no2)cnn1C | -0.988
21 | Cn1cc(C#N)cc1C(=O)NC1(C#N)CCSCC1 | -7.23
22 | N#Cc1c(F)cccc1N1CCCC(C(=O)Nc2nncs2)C1 (stereo not given) | 4.48
23 | COCCN(C(=O)c1cc(-c2ccc(C)s2)[nH]n1)C1CC1 | 11.6

Row | SMILES | cytotoxicity at 10 µM [%]
24 | CC(C)C(C(=O)NCc1ccccc1-n1cccn1)N(C)C (stereo not given) | -3.17
25 | COc1ccc(C(C)=O)c(OCC(=O)NC(C)c2ccc(F)cc2)c1 (stereo not given) | 2.68
26 | Cc1ccc(-c2cc(C(=O)NC(C)C(=O)N3CCCCC3)on2)cc1 (stereo not given) | -7.17
27 | CCS(=O)(=O)CCn1ccc(NC(=O)CCc2cccc(C)c2)n1 | 2.94
28 | CN1CSC[C@H]1C(=O)N1CCC(Cc2ccccc2F)CC1 | 1.01
29 | O=C(Nc1cnn(CC(=O)N2CCCO2)c1)c1ccccc1 | -0.134
30 | CC(C)c1nc(CN(C)C(=O)c2ccc3c(c2)OCO3)cs1 | -1.1
31 | Cc1csc(N2CCC(CCN3CCCC3=O)CC2)n1 | -5.7
32 | Cc1cc(S(=O)(=O)NCC2CNCCOC2)c(C)cc1Cl (stereo not given) | -0.708
33 | Cc1ccc(NC2(C(=O)NCCCc3c(C)n[nH]c3C)CCCC2)cc1 | -10.1
34 | CCCNC(=O)N1CCc2ccc(S(=O)(=O)N3CCOCC3)cc2C1 | -2.56
35 | CN(C)C(=O)c1ccc2c(c1)N(C)C(CC(=O)NCc1ncc[nH]1)CO2 (stereo not given) | -5.93
36 | CC(C)c1cc(-c2nn3c(C(C)C)nnc3s2)[nH]n1 | 0.999
37 | O=C(c1ccc2[nH]c(=O)[nH]c2c1)N1CCC(Nc2cccnn2)CC1 | 0.00528
38 | CC(C)c1noc(CCC(=O)NC(C)c2ccccn2)n1 (stereo not given) | -5.86
39 | CS(=O)(=O)NCCNCc1ccc(Br)s1 | -3.04
40 | CCN1CCn2c(C)cnc2C12CCN(C(=O)C(C)C)CC2 | 3.06
41 | c1cnn(CCCO[C@@H]2CN(C3CCOCC3)[C@@H]3CCCO[C@@H]32)c1 | 4.56
42 | Cc1noc(C)c1CN1CCC2(CC1)CN(c1ccccn1)CCO2 | -3
43 | O=C(c1cccs1)N1CCC[C@]2(C[C@@H](OCc3ccncc3)CO2)C1 | 7.92
44 | CCc1ccc(CN2CCC3(CCCN(C(=O)c4cnccn4)C3)C2)o1 (stereo not given) | -127
45 | Cn1cc(CNC2CC3(CCN(CC4CC4)CC3)c3ccccc32)cn1 (stereo not given) | -8.22
